# APJ antagonist = antagonists of human APJ apelin receptor; P35414; inhibition, % at 20 µM; actives 0.32% (n = 330,000); CHO-K1 APJ beta-arrestin complementation, luminescence; AID 2521;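 active = inhibition above about 40% at 20 µM, limit read from the data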;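 also: cells challenged with 10 nM apelin-13 agonist together with compound; plate controls were apelin-13 plus DMSO wells for no effect and DMSO wells lacking apelin-13 for full effect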
# EBI2 antag = EBI2 (human) antagonism; P32249; EBI2 beta-arrestin recruitment, luminescence, 7a,25-OHC stimulated; inhibition, % at 5 µM; actives 0.81% (n = 360,000); AID 651636; in the data active = inhibition above about 38%;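 also: enzyme fragment complementation signal reports receptor beta-arrestin coupling in cells; 0% = agonist plus DMSO wells and 100% = wells without agonist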
# Target sequence (P32249 whole entry, looked up, the tested form may be a part): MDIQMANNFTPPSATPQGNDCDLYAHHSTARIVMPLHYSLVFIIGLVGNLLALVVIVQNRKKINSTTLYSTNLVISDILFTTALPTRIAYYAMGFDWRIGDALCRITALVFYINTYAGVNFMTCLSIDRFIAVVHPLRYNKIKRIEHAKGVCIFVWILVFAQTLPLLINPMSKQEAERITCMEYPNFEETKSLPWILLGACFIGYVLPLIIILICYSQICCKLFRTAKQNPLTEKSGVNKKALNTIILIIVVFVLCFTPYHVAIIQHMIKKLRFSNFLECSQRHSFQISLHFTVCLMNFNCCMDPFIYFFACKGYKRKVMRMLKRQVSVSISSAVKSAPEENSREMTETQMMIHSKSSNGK
# CCR6 antagonist = CCR6 (human) receptor antagonism. P51684. CHO-K1 CCR6 PathHunter beta-arrestin, luminescence, CCL20-stimulated. inhibition, % at 20 µM. actives 0.49% (n = 340,000). AID 493098;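 active = compounds whose inhibition of the agonist-driven luminescence signal at 20 µM reaches about 50%, limit read from the data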;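 also: cells stimulated with CCL20 at 14 nM final; plate controls were DMSO with CCL20 for no effect and DMSO without agonist for full effect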
# APJ ag = agonists of human APJ apelin receptor; P35414; CHO-K1 APJ PathHunter beta-arrestin, luminescence; 0% DMSO wells, 100% apelin; activation, % at 20 µM; actives 0.11% (n = 330,000); AID 2520;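 active = activation more than six SD over the plate average, tested at 20 µM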;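 also: 0% = DMSO alone and 100% = apelin-13 at 10 nM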
#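 Test system: CHO-K1 APJ beta-arrestin complementation cell line. Amount: cell density 1000 per well. Controls: DMSO negative, 10 nM Apelin-13 positive. Signal: luminescent beta-gal fragment complementation, chemiluminescent substrate. Read-out basis: agonist-driven arrestin binding to APJ. Timing: compound stimulation 90 min at 25 °C, detection 60 min.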
# CXCR6 inh = CXCR6 (human) receptor inhibition; O00574; CHO-K1 PathHunter CXCR6 beta-arrestin, luminescence; inhibition, % at 20 µM; actives 0.36% (n = 360,000); AID 602244; in the data active = inhibition above about 34%, passing the limit was not always enough;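 also: antagonist mode with CXCL16 agonist at 10 nM final; 0% = 10 nM CXCL16 with DMSO and 100% = unstimulated wells without agonist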
# EBI2 conf = EBI2 (human) antagonism, single concentration confirmation | actives 29% (n = 2,400) | inhibition, % at 5 µM | shares compounds with EBI2 antag | EBI2 beta-arrestin luminescence, 7a,25-OHC antagonism;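 active = inhibition of at least 50%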
# EBI2 ag = EBI2 agonism counter-screen; shares compounds with EBI2 antag; EBI2-expressing cells, agonist mode, luminescence, 60 min; 0% vehicle, 100% 7α,25-dihydroxycholesterol control; activation, % at 5 µM; 2,400 tested, under 10 active; AID 652000;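 active = activation of at least 50%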
# bGal cs = inhibits E. coli beta-galactosidase, counter-screen for EBI2 antagonists; shares compounds with EBI2 antag; purified beta-galactosidase, luminescent Galacton Star, 15 min; inhibition, % at 5 µM; actives 1% (n = 2,400); AID 652176;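 active = replicate-average signal at least 3 plate SD below neutral wells, shown as high inhibition, flagging enzyme-inhibiting false positives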;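 also: 0% = DMSO wells with enzyme and 100% = wells lacking enzyme; higher means stronger loss of beta-gal luminescence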
# An asterisk follows results filed as active; nt = not tested or not shown. An excerpt weighted towards active compounds, which were near 1.5% of everything screened.
SMILES,APJ antagonist,EBI2 antag,CCR6 antagonist,APJ ag,CXCR6 inh,EBI2 conf,EBI2 ag,bGal cs
O=C(OCn1ncc(Cl)c(Cl)c1=O)c1ccc(F)cc1,24,nt,nt,-3,nt,nt,nt,nt
O=C(O)c1ccc(-c2ccc(Cl)cc2Cl)o1,-13,-5,-4,-3,4,nt,nt,nt
CC1(C(=O)NCc2ccccc2)CSCC(=O)N1Cc1cccs1 (configuration not stated),nt,-8,nt,nt,nt,nt,nt,nt
CC(CCc1ccccc1)NC(=O)COC(=O)c1ccc([N+](=O)[O-])cc1 (configuration not stated),-5,-10,1,0,-3,nt,nt,nt
COc1ccc(N(CC(=O)NCCOc2ccccc2)S(=O)(=O)c2ccc(C)cc2)cc1,-23,87*,18,-3,3,64*,1,2
Cc1cc(C)c2oc(C(=O)N3CCN(Cc4ccccc4)CC3)cc(=O)c2c1,13,58*,10,-1,3,32,-1,-10
CC[C@H]1c2[nH]c3ccccc3c2C[C@@H]2C(=O)N(c3ccc(F)cc3)C(=O)N21,-77,49*,9,-2,-10,10,0,-10
Cc1cccc(S(=O)(=O)c2c(N)n(/N=C/c3ccco3)c3nc4ccccc4nc23)c1,-33,59*,7,1,5,68*,0,4
O=C(c1ccc2ccccc2c1)N1CCN(c2ccccn2)CC1,0,56*,3,-2,9,42,1,9
COc1ccc(Cn2c3ccc(OC)cc3c3nc4ccccc4nc32)cc1,9,53*,2,-4,-4,22,-1,-14
CC(=O)c1c(C)[nH]c(C(=O)C(C)Sc2nnc(NC3CC3)s2)c1C (configuration not stated),-8,7,-8,-4,-10,nt,nt,nt
N#C/C(=C\c1c(Oc2ccc(Cl)cc2)nc2ccccn2c1=O)C(=O)NC1CCS(=O)(=O)C1 (configuration not stated),-18,-5,11,1,2,nt,nt,nt
CC(=O)NC(C)(c1ccccc1)c1nc(-c2ccc(F)c(Cl)c2)cs1 (configuration not stated),nt,23,nt,nt,-2,nt,nt,nt
Cc1ccc(NCC(=O)N2CCN(S(=O)(=O)c3ccccc3)CC2)cc1F,-6,87*,15,-5,-14,48,-1,-9
O=c1[nH]cc(S(=O)(=O)N2CCN(c3ccc(F)cc3)CC2)c(=O)[nH]1,nt,-20,nt,nt,-1,nt,nt,nt
CCOC(=O)[C@]12CCC=C1N(Cc1ccc(Cl)cc1Cl)C(=O)[C@H](CC(=O)NCc1ccccc1)C2,nt,6,nt,nt,11,nt,nt,nt
C/C=C(/C)C(=O)OC1CC(C)(C)C[C@H]2C3=CC[C@@H]4[C@@]5(C)CCC(O[C@@H]6O[C@@H](C(=O)O)[C@@H](O)C(O[C@@H]7OC[C@H](O)[C@@H](O)[C@@H]7O[C@@H]7OC(CO)C(O)[C@@H](O)[C@@H]7O)C6O[C@@H]6OC(CO)C(O)C(O)C6O)[C@@](C)(CO)[C@@H]5CC[C@]4(C)[C@]3(C)CC(O)[C@@]12CO (some centres not stated),23,-15,27,12,15,nt,nt,nt
O=C(/C=C/c1cccc(F)c1)N1CCN(c2ncccn2)CC1,1,90*,-12,-3,-4,69*,1,-1
Cc1cc(NCc2ccccn2)n2c(nc3ccccc32)c1C#N,nt,-8,-7,nt,-15,nt,nt,nt
CCOC(=O)c1nnn(-c2nonc2N)c1CN1CCCC1,5,1,-2,-2,-3,nt,nt,nt
O=C(C(=NNc1ccccc1)C(=S)Nc1ccccc1)c1ccccc1,nt,20,nt,nt,26,nt,nt,nt
Cc1ccc(Oc2ccc(Oc3ccc(C)cc3)nn2)cc1,-13,92*,7,-3,6,89*,3,4
Cc1cccc(N(C(=O)c2snc(C(N)=O)c2N)C(C(=O)NC2CCCC2)c2ccc(C)o2)c1 (configuration not stated),8,51*,-5,-2,2,56*,0,-16
O=C(c1ccco1)N1CCN(c2nc(C(F)(F)F)nc3c2nnn3Cc2ccccc2)CC1,20,48*,12,1,12,30,2,7
CCOC(=O)c1ccc(S(=O)(=O)N2CCN(C(=O)c3cc4ccccc4o3)CC2)cc1,7,91*,14,2,-2,59*,0,2
SMILES,APJ antagonist,EBI2 antag,CCR6 antagonist,APJ ag,CXCR6 inh,EBI2 conf,EBI2 ag,bGal cs
Cc1cc(OC(C)C(=O)NC2CC(C)(C)NC(C)(C)C2)c2c(C)c(C)c(=O)oc2c1 (configuration not stated),nt,-3,nt,nt,-1,nt,nt,nt
CCOC(=O)c1cc(-c2ccccc2)sc1N,6,46*,8,-9,1,59*,3,-1
CCCCNC(=O)C[C@@H]1C[C@@]2(C(=O)OCC)CCCC=C2N(CCC2=CCCCC2)C1=O,nt,4,nt,nt,nt,nt,nt,nt
O=C1C=C(/C=C/C2C=CC=CC2)C[C@@H](c2ccc(Cl)cc2)C1 (some centres not stated),-12,48*,7,-4,-2,25,-2,-8
COc1ccc(-n2c(Cc3cccn3C)nnc2SCC(=O)Nc2cc(Cl)ccc2OC)cc1,19,58*,7,-3,4,27,0,10
CCc1ccc(CN(Cc2cccnc2)C(=O)/C=C/c2ccc(OC)cc2)cc1,-17,62*,15,-2,10,27,-1,-3
CCN(CC)c1ccc(C(=O)NNC(=O)CCNC(=O)c2ccccc2)cc1,2,-5,-1,-2,2,nt,nt,nt
Oc1c(Cl)cc(Cl)cc1CNc1ccc(Br)cn1,2,0,-4,10,5,nt,nt,nt
Cc1ccc(/C=C/C(=O)OCC(=O)NCCN2C(=O)CSC2=O)cc1,9,56*,-8,-4,-4,58*,2,0
O=C(/C=C/c1ccc(OCCCF)cc1)N1CCN(Cc2ccccc2)CC1,-2,88*,9,-2,-6,50*,-1,-11
Cc1nc(N2CCCCC2C)c2c(C)c(C(=O)Nc3cccc(C(F)(F)F)c3)sc2n1 (configuration not stated),-6,76*,9,1,-3,19,2,5
Nc1nc2ccccc2cc1C(=O)NCCCCc1ccccc1,nt,-5,nt,nt,-6,nt,nt,nt
